In assay [1] the target is T1, Aldo-keto reductase family 1 member C3 (Homo sapiens, UniProt P42330).
T1 sequence (P42330 whole entry): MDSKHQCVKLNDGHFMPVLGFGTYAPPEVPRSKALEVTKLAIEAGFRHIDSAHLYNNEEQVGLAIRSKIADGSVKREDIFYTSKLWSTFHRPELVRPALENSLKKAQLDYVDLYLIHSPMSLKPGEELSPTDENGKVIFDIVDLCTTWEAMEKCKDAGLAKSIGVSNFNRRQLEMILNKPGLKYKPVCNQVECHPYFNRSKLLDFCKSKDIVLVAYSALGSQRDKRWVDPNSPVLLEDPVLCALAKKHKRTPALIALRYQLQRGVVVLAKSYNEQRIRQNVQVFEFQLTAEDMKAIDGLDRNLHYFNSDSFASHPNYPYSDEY
Kind of assay: Inhibition of human recombinant AKR1C3 assessed as 1-acenaphthenol oxidation by spectrophotometry. The essentials: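 NADH formation was monitored at 340 nm using initial velocities. IC50 was read graphically from log10[inhibitor] versus % inhibition. Ki was derived by Cheng-Prusoff for competitive inhibition.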

Assay [2] deals with T2, Aldo-keto reductase family 1 member C1 (Homo sapiens) (UniProt Q04828).
T2 sequence (whole entry): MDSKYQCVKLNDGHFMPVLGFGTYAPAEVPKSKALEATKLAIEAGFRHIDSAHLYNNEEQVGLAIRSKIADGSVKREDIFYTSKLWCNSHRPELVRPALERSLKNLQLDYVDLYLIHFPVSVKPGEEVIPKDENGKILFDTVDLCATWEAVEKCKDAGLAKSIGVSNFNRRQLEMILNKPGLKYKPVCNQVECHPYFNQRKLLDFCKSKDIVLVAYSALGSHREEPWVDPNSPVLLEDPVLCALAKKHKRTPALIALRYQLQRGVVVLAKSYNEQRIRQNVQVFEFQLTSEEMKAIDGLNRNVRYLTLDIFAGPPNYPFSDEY
Kind of assay: Inhibition of human recombinant AKR1C1 assessed as 1-acenaphthenol oxidation at 400 uM by spectrophotometry. A digest of the protocol:
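Recombinant AKR1C1 (0.3 μM) oxidizing 30 μM 1-acenaphthenol with 2.3 mM NAD+ in 100 mM phosphate pH 9.0, 0.005% triton X-114, 5% DMSO. NADH increase was followed at 340 nm.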

The target in assay [3] is T3, Aldo-keto reductase family 1 member C3 (Homo sapiens) (UniProt P42330).
T3 sequence (whole entry): T1 sequence (P42330 whole entry)
Kind of assay: Inhibition of human recombinant AKR1C3 assessed as 1-acenaphthenol oxidation at 400 uM by spectrophotometry.

Assay [4] addresses T4, Aldo-keto reductase family 1 member C1 (Homo sapiens, UniProt Q04828).
T4 sequence (Q04828 whole entry): T2 sequence (whole entry)
As to the kind of experiment: Inhibition of human recombinant AKR1C1 assessed as 1-acenaphthenol oxidation by spectrophotometry.

The target in assay [5] is T5, Aldo-keto reductase family 1 member C4 (Homo sapiens) (UniProt P17516).
T5 sequence (whole entry): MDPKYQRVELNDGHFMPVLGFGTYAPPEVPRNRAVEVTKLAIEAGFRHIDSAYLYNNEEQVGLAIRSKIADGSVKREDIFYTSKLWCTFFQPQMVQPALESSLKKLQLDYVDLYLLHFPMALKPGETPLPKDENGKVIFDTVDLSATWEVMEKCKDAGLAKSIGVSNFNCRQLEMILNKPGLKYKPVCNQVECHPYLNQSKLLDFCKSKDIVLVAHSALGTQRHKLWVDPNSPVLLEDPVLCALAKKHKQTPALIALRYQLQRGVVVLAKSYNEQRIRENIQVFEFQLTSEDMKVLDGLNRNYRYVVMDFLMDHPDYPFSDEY
Kind of assay: Inhibition of human recombinant AKR1C4 assessed as S-tetralol oxidation at 300 uM by micro plate fluorescence reader based assay. The essentials: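 NADPH production was measured fluorometrically. Inhibitor was tested at 300 μM, quadruplicate wells. Inhibition was taken from initial velocities.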

Assay [6] concerns the target T1, Aldo-keto reductase family 1 member C3. Kind of assay: Competitive inhibition of human recombinant AKR1C3 assessed as S-tetralol oxidation by Cheng-Prusoff equation analysis. The essentials: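 NADPH formation followed fluorometrically; initial velocities measured in quadruplicate per inhibitor concentration. IC50 fitted as y = range/(1+I/IC50)^s + background, then converted to Ki with the Cheng-Prusoff equation for competitive inhibition.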

Assay [7] shares this target. As to the kind of experiment: Inhibition of human recombinant AKR1C3 assessed as S-tetralol oxidation by micro plate fluorescence reader based assay. The essentials:
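Fluorometric plate-reader read-out of NADPH formation as initial velocity. Each inhibitor concentration run in quadruplicate. IC50 from fit to y = range/(1+I/IC50)^s + background.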

Assay [8] has as its target T2, Aldo-keto reductase family 1 member C1 (Homo sapiens). As to the kind of experiment: Inhibition of human recombinant AKR1C1 assessed as S-tetralol oxidation at 300 uM by micro plate fluorescence reader based assay. A digest of the protocol: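 Buffer was 100 mM K3PO4 pH 7.0 with 200 μM NADP+ and 4% DMSO final. Inhibitor was tested at 300 μM, in quadruplicate. Rates are initial velocities.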

The term Ki denotes a measure of affinity in units of concentration, obtained from inhibition or displacement. One may read the inhibition as the drop in the measured response relative to a control, in per cent. For the compound `O=C(NCc1cc(=O)[nH]cn1)c1cc2ccccn2n1`, the Ki in assay [1] came to 118 µM. Further, in assay [2], the inhibition was < 10%.
On to `Cc1ccc(NC(=O)c2cccnc2)c(C(=O)O)c1`, for which the inhibition in assay [2] was found to be 47.4%; in assay [3] it was 33.1%.
As to `O=C(O)CCNS(=O)(=O)c1ccc2ccccc2c1`, in assay [1], the Ki is 148 µM.
Take `O=C(O)c1cc(NC(=O)c2ccccc2F)ccc1O`: the inhibition in assay [2] worked out at 30.1%; in assay [3] it was 48.8%.
Take `Cc1cc(Nc2cc(C(=O)O)ccc2C)nc(C)n1`: in assay [1], the Ki is 144 µM. Further, the inhibition in assay [2] was found to be 39.5%.
For the compound `O=C(O)c1cc(-c2cccc(O)c2)nc2ccccc12`, the Ki in assay [1] turned out to be 54 µM.
In the case of `Cc1oc(C(N)=O)cc1COc1ccccc1C(N)=O`, in assay [4], the Ki came to 122 µM. Besides, the inhibition in assay [3] came to 53.4%.
In the case of `O=C(O)CCNc1cc2ccccc2cc1C(=O)O`, the Ki in assay [1] was 44 µM.
`O=C1COc2ccc(C(=O)c3ccccc3)cc2CN1`: the Ki in assay [1] turned out to be 76 µM.
In the case of `Cc1ccn(Cc2cc(C(=O)O)c3ccccc3n2)n1`, the Ki in assay [1] amounted to 117 µM.
Regarding `O=C(O)CNC=C1C(=O)CC(c2ccccc2)CC1=O` (stereo not drawn), in assay [3], the inhibition was determined as 18.4%.
As to `Cc1cc(C(=O)Nc2ccc(O)c(C(=O)O)c2)oc1C`, the Ki in assay [1] was determined as 82 µM. The inhibition in assay [2] is < 10%.
On to `O=C(CSc1ncnc2[nH]cnc12)Nc1ccccn1`, for which the Ki in assay [4] turned out to be 69 µM. The inhibition in assay [3] was 44.3%.
Consider `CN(c1ccc(C(=O)O)cc1)S(=O)(=O)c1ccccc1`, for which the Ki in assay [1] amounted to 148 µM.
For orientation: IC50 means the concentration that inhibits the measured activity by half. As for `O=C(CC1SC(=O)NC1=O)Nc1ccccc1O` (stereo not drawn), the Ki was 2 µM in assay [1] and 0.107 µM in assay [6]. The figures for the inhibition in assay [5], in assay [2] and in assay [8] were 35%, < 10% and 37%, respectively. Besides, in assay [7], the IC50 is 0.213 µM.
Turning to `NC(=O)c1ccccc1/N=C/c1cccc(O)c1`, the Ki in assay [1] came out at 36 µM. Moreover, the inhibition in assay [2] was < 10%.
As for `Cc1cccc(C(=O)Nc2ccccc2C(N)=O)c1`, the inhibition in assay [2] is < 10%; in assay [3], 10.8%.
As for `O=C(O)c1ccc(CNCc2ccccn2)cc1`, the inhibition in assay [2] was < 10%; in assay [3], 51.2%.
`NC(=O)c1ccccc1NC(=O)c1ccncc1`: the results for the inhibition in assay [2] and in assay [3] were 22.5% and 17.8%, respectively.
Consider `O=CN1CCN(C(=O)c2ccc3ccccc3c2)CC1`, for which, in assay [4], the Ki came out at 64 µM. For the same compound, the inhibition in assay [3] was 46.7%.
As for `O=C(O)c1cccc(NCC(=O)c2ccccc2)c1`, in assay [1], the Ki was 72 µM. Further, the inhibition in assay [2] came to 44.8%.
The corresponding values for `Cc1ccc(S(=O)(=O)Nc2cccc(C(=O)O)c2)cc1` are 111 µM and 43.1%.
Turning to `CC(=O)Nc1ccc(C(C#N)c2ccccc2)cc1` (stereo not drawn), the Ki in assay [1] is 87 µM.
As for `O=C(O)c1cccc(Nc2nc3ccccc3[nH]2)c1`, the Ki in assay [1] was 142 µM. In addition, the inhibition in assay [2] was < 10%.
For the compound `O=C1CCC2(c3ccccc3)Nc3ccccc3N12` (stereo not drawn), the values for the Ki in assay [1] and in assay [6] were 32 µM and 2.73 µM, respectively. Further, in assay [2], the inhibition amounted to 43.5%. Moreover, in assay [7], the half-inhibitory concentration (IC50) is 5.46 µM.

Source of the values: ChEMBL document CHEMBL2169790, “Selective inhibitors of aldo-keto reductases AKR1C1 and AKR1C3 discovered by virtual screening of a fragment library” (J Med Chem, 2012).
